From ChEMBL document CHEMBL1649075, “Synthesis and biological evaluation of (6- and 7-phenyl) coumarin derivatives as selective nonsteroidal inhibitors of 17β-hydroxysteroid dehydrogenase type 1” (J Med Chem, 2011)
Activity calls are given as the source filed them. The rule behind the calls is not given here.

Assays:
17β-HSD1 (Homo sapiens) [1] = test: Displacement of [3H]estrone human recombinant 17beta-HSD1 expressed in Escherichia coli BL21 (DE3)-RIL at 6 uM by scintillation counting in presence of NADPH
17β-HSD1 (Homo sapiens) [2] = test: Displacement of [3H]estrone human recombinant 17beta-HSD1 expressed in Escherichia coli BL21 (DE3)-RIL at 0.6 uM by scintillation counting in presence of NADPH
17β-HSD2 (Homo sapiens) [3] = test: Displacement of [3H]estradiol human recombinant 17beta-HSD2 expressed in Escherichia coli BL21 (DE3)-RIL at 6 uM by scintillation counting in presence of NAD+
17β-HSD2 (Homo sapiens) [4] = test: Displacement of [3H]estradiol human recombinant 17beta-HSD2 expressed in Escherichia coli BL21 (DE3)-RIL at 60 uM by scintillation counting in presence of NAD+
17β-HSD2 (Homo sapiens) [5] = test: Displacement of [3H]estradiol human recombinant 17beta-HSD2 expressed in Escherichia coli BL21 (DE3)-RIL at 0.6 uM by scintillation counting in presence of NAD+
[6] = biological target: T1, Estrogen receptor (Homo sapiens) (UniProt P03372); test: Displacement of [3H]estradiol from human recombinant ERalpha after 16 hrs by liquid scintillation counting relative to estradiol
T1 sequence (whole entry): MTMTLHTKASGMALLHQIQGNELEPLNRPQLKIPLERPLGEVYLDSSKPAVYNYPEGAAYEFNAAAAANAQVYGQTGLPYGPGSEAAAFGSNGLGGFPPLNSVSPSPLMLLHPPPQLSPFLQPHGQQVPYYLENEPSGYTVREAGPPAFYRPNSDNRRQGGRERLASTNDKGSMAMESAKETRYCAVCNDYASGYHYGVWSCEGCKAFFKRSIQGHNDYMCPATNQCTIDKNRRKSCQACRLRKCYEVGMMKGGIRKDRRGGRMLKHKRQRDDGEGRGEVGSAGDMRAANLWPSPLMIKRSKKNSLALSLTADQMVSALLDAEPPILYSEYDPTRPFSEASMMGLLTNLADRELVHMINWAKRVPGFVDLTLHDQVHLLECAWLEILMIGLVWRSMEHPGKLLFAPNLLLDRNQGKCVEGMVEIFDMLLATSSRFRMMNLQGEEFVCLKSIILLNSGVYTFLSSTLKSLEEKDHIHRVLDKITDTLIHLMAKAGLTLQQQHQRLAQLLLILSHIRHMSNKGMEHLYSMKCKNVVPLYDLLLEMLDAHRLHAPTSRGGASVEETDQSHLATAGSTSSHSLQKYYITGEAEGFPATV
In short: (§1)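 Recombinant human ERα or ERβ (0.9 nM) was incubated with 9 nM [2,4,6,7-³H]-E2 and test compound (10^-9 to 10^-5 M) at 4 °C, for 18 h per methods (16 h per table footnote). Nonspecific binding was set with 6 μM E2. Complexes were bound to hydroxyapatite in Tris pH 7.5, washed four times, and counted by liquid scintillation. Runs were in triplicate. RBA = IC50(E2)/IC50(compound) × 100.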

[7] = biological target: Estrogen receptor beta (Homo sapiens) (UniProt Q92731); test: Displacement of [3H]estradiol from human recombinant ERbeta after 16 hrs by liquid scintillation counting relative to estradiol
In short: as §1

Chain of Estrogen receptor beta (Homo sapiens) (Q92731 whole entry): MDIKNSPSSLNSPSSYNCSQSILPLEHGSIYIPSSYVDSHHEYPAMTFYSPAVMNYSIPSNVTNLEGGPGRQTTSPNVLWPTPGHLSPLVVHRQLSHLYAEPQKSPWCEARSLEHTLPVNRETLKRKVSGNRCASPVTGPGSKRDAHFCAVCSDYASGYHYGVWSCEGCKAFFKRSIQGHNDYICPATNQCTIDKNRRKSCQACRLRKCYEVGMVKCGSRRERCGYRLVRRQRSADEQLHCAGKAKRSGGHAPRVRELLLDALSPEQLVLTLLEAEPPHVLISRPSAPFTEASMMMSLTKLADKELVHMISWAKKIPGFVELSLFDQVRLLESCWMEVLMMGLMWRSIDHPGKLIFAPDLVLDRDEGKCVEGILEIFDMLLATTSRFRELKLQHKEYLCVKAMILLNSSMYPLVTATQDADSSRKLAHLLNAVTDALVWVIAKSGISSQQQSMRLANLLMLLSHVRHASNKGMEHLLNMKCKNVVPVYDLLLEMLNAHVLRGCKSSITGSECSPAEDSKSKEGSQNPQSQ

SMILES | inhibition (17β-HSD1 (Homo sapiens) [1]) | inhibition (17β-HSD1 (Homo sapiens) [2]) | also measured
CCOC(=O)c1cc2ccc(-c3ccc(C)cc3)cc2oc1=O | 9% | 11% | –
O=c1ccc2ccc(-c3ccc(Cl)cc3)cc2o1 | 9% | inactive | –
CC(=O)c1cc2ccc(-c3ccc(C)cc3)cc2oc1=O | 72% | 40% | inhibition (17β-HSD2 (Homo sapiens) [3]): inactive; inhibition (17β-HSD2 (Homo sapiens) [4]): inactive
COc1ccc2cc(C(C)=O)c(=O)oc2c1 | 25% | 23% | inhibition (17β-HSD2 (Homo sapiens) [3]): inactive; inhibition (17β-HSD2 (Homo sapiens) [5]): inactive
CCOC(=O)c1cc2cc(-c3ccc(C)cc3)ccc2oc1=O | 16% | 6% | –
CC(=O)c1cc2ccc(OS(=O)(=O)C(F)(F)F)cc2oc1=O | 100% | 60% | Activity [6]: inactive; Activity [7]: inactive; inhibition (17β-HSD2 (Homo sapiens) [3]): inactive; inhibition (17β-HSD2 (Homo sapiens) [5]): inactive
O=c1ccc2ccc(OS(=O)(=O)C(F)(F)F)cc2o1 | 9% | inactive | –
CCOC(=O)c1cc2cc(-c3ccccc3)ccc2oc1=O | 21% | inactive | –
CC(=O)c1cc2cc(-c3ccc(C)cc3)ccc2oc1=O | inactive | inactive | –
COc1ccc(-c2ccc3ccc(=O)oc3c2)cc1 | 10% | inactive | –
CCOC(=O)c1cc2ccc(-c3ccccc3)cc2oc1=O | 7% | inactive | –
CC(=O)c1cc2ccc(-c3ccc(O)cc3)cc2oc1=O | 100% | 76% | Activity [6]: inactive; Activity [7]: inactive; inhibition (17β-HSD2 (Homo sapiens) [3]): inactive; inhibition (17β-HSD2 (Homo sapiens) [4]): inactive; inhibition (17β-HSD2 (Homo sapiens) [5]): inactive
Cc1ccc(-c2ccc3oc(=O)ccc3c2)cc1 | inactive | inactive | –
O=c1ccc2ccc(-c3ccccc3)cc2o1 | 10% | inactive | –
CCOC(=O)c1cc2cc(-c3ccc(F)cc3)ccc2oc1=O | 21% | 21% | –
CCOC(=O)c1cc2ccc(-c3ccc(OC)cc3)cc2oc1=O | 1% | inactive | –
O=c1ccc2cc(-c3ccc(O)cc3)ccc2o1 | 30% | 4% | –
O=c1ccc2ccc(-c3ccc(O)cc3)cc2o1 | 43% | inactive | –

SMILES | inhibition (17β-HSD1 (Homo sapiens) [1]) | inhibition (17β-HSD1 (Homo sapiens) [2]) | also measured
Cc1ccc(-c2ccc3ccc(=O)oc3c2)cc1 | 29% | 10% | –
CC(=O)c1cc2cc(-c3ccccc3)ccc2oc1=O | inactive | inactive | –
COc1ccc(-c2ccc3oc(=O)c(C(C)=O)cc3c2)cc1 | inactive | inactive | –
CCOC(=O)c1cc2cc(Br)ccc2oc1=O | inactive | inactive | –
CC(=O)c1cc2ccc(-c3ccc(F)cc3)cc2oc1=O | 13% | 6% | –
O=c1ccc2cc(Br)ccc2o1 | inactive | inactive | –
CCOC(=O)c1cc2ccc(OS(=O)(=O)C(F)(F)F)cc2oc1=O | inactive | inactive | –
C[C@]12CC[C@H]3C(=CCc4cc(O)ccc43)[C@@H]1CCC2=O | – | – | RBA [6]: 0.15%; RBA [7]: 1.4%
COc1ccc(-c2ccc3oc(=O)ccc3c2)cc1 | 26% | 7% | –
CCOC(=O)c1cc2cc(-c3ccc(OC)cc3)ccc2oc1=O | 7% | inactive | –
O=c1ccc2cc(-c3ccccc3)ccc2o1 | 18% | inactive | –
COc1ccc(-c2ccc3cc(C(C)=O)c(=O)oc3c2)cc1 | 86% | 48% | Activity [6]: inactive; Activity [7]: inactive; inhibition (17β-HSD2 (Homo sapiens) [3]): inactive; inhibition (17β-HSD2 (Homo sapiens) [4]): inactive; inhibition (17β-HSD2 (Homo sapiens) [5]): inactive
CCOC(=O)c1cc2ccc(-c3ccc(Cl)cc3)cc2oc1=O | inactive | inactive | –
O=c1ccc2cc(-c3ccc(Cl)cc3)ccc2o1 | 10% | inactive | –
CCOC(=O)c1cc2cc(-c3ccc(Cl)cc3)ccc2oc1=O | 14% | 10% | –
CC(=O)c1cc2cc(-c3ccc(F)cc3)ccc2oc1=O | 59% | 15% | –
CC(=O)c1cc2cc(-c3ccc(Cl)cc3)ccc2oc1=O | inactive | inactive | –
CC(=O)c1cc2ccc(-c3ccc(Cl)cc3)cc2oc1=O | 17% | 12% | –
